# What was measured:
# [1] = target: Cruzipain (Trypanosoma cruzi) (UniProt P25779); test: Compound is evaluated for inhibition kinetic constant (kobs/[I], 1/M.1/s) for Cruzaine
# How it was run: (§1)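 Enzyme (~1-5 nM) starts the reaction with substrate and inhibitor present. Fluorescence ex 380/em 450 nm for 5 min. kobs from first-order fits at ≥6 inhibitor concentrations; Ki app corrected by 1+[S]/Km; second-order constant from 1/kobs vs 1/[I] slope; duplicates.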
# [2] = target: T1, Calpain-1 catalytic subunit (Homo sapiens) (UniProt P07384); test: Compound is evaluated for inhibition kinetic constant (kobs/[I], 1/M.1/s) for calpain 1
# T1 sequence (whole entry): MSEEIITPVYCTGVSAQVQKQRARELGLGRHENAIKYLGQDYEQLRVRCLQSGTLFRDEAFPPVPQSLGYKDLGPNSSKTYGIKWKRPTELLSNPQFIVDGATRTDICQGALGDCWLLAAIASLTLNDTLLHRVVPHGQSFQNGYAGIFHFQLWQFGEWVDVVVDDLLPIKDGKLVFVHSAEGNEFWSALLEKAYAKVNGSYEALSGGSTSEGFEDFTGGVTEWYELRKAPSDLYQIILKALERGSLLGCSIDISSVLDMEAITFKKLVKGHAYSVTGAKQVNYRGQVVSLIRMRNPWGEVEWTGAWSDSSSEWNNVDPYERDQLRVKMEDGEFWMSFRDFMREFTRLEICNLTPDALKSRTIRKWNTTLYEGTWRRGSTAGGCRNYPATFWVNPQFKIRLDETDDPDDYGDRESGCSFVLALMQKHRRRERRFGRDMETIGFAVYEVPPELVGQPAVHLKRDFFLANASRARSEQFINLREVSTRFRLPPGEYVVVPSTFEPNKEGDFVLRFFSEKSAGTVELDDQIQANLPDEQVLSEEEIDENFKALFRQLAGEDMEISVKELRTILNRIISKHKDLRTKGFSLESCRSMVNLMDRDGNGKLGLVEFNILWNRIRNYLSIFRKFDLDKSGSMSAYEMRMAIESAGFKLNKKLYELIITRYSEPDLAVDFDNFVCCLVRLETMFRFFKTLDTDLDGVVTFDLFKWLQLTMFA
# How it was run: (§2)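 Enzyme ~20 nM is added last to substrate plus inhibitor at 25 °C. Fluorescence ex 380/em 450 nm for 5 min or until ≤1% activity. Progress curves fit first-order to kobs; reported as kobs/[I]; duplicate runs.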
# [3] = target: T2, Cathepsin B (Homo sapiens, UniProt P07858); test: Compound is evaluated for inhibition kinetic constant (kobs/[I], 1/M.s) for cathepsin B
# How it was run: (§3)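 Cathepsin B, ~5-10 nM, added to 50 mM phosphate pH 6.0, 2.5 mM EDTA, 2.5 mM DTT, 50 μM Z-Arg-Arg-AMC (Km 190 μM), DMF <1%, 25 °C. Fluorescence ex 380/em 450 nm over 5 min. kobs by first-order fit at ≥6 inhibitor concentrations; kirr and Ki app from saturation fit, Ki = Ki app/(1+[S]/Km); kirr/Ki also from 1/kobs vs 1/[I]; duplicates.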
# [4] = target: T3, Cathepsin K (Homo sapiens) (UniProt P43235); test: Compound is evaluated for inhibition kinetic constant (kobs/[I], 1/M.1/s) for cathepsin O2
# T3 sequence (whole entry): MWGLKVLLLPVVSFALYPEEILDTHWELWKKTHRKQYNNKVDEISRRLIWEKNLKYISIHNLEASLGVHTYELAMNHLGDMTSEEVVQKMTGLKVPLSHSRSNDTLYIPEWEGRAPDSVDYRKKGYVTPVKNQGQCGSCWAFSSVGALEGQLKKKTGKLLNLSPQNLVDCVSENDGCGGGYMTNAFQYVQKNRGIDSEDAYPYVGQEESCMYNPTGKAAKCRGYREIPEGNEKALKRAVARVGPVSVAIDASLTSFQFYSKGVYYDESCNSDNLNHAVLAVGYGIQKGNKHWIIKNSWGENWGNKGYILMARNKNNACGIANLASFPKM
# How it was run: (§4)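 Read at ex 380/em 450 nm for 5 min. Progress curves fit first-order for kobs at ≥6 inhibitor concentrations; kinact and Ki app from saturation fit, Ki corrected for substrate; ratio also from double-reciprocal slope; duplicates.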
# [5] = target: T4, Calpain-2 catalytic subunit (Homo sapiens) (UniProt P17655); test: Compound is evaluated for inhibition kinetic constant (kobs/[I], 1/M.1/s) for Calpain 2; how it was run: as §2
# T4 sequence (whole entry): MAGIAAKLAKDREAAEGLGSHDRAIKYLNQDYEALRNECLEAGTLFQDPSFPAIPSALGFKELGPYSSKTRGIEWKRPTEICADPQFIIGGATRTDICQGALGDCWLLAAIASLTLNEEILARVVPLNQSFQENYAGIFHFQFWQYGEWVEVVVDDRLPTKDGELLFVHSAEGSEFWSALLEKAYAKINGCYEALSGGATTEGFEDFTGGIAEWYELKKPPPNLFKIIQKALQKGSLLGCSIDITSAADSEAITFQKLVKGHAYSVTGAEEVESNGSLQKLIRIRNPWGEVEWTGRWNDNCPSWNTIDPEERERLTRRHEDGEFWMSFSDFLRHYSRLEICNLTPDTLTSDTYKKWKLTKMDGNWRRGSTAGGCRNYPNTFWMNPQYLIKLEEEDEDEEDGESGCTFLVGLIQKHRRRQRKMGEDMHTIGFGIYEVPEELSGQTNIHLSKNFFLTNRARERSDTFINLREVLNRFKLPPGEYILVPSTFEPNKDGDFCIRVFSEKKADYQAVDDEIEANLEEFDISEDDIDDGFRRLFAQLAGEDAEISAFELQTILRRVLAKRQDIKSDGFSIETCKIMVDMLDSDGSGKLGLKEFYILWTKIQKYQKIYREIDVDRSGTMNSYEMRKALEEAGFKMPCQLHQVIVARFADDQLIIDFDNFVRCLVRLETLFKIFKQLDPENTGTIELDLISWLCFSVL
# [6] = target: T5, Procathepsin L (Homo sapiens, UniProt P07711); test: Compound is evaluated for inhibition kinetic constant (kobs/[I], 1/M.1/s) for cathepsin L
# How it was run: (§5)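 Fluorescence increase (ex 380, em 450 nm) followed 5 min or to ≤1% activity. kobs by first-order fit at ≥6 inhibitor levels near Ki, fit to saturation equation; Ki = Ki app/(1+[S]/Km); duplicates.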
# Target sequence in this assay (P07711 114-333 limits assumed): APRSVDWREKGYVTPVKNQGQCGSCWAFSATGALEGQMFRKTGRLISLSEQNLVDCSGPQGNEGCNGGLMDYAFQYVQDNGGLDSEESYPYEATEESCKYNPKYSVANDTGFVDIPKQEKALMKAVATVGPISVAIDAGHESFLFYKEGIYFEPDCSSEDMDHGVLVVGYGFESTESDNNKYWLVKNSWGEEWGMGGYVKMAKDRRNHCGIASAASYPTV
# [7] = target: T6, Cathepsin S (Homo sapiens, UniProt P25774); test: Compound is evaluated for inhibition kinetic constant Kinact for the cathepsin S
# How it was run: (§6)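 Fluorescence ex 380/em 450 nm, 5 min or to ≤1% activity. kobs from first-order fits, ≥6 inhibitor levels near Ki, fit to saturation equation; Ki corrected by 1+[S]/Km; duplicates.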
# Target sequence in this assay (P25774 115-331 limits assumed): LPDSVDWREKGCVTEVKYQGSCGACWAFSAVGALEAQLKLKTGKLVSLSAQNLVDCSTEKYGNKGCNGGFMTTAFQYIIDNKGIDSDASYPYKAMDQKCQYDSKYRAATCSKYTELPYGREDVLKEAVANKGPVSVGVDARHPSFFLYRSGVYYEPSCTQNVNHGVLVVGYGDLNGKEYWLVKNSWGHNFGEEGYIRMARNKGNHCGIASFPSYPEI
# [8] = target: T5, Procathepsin L; test: Compound is evaluated for inhibitory potency against cathepsin L; how it was run: as §5
# Target sequence in this assay (P07711 whole entry): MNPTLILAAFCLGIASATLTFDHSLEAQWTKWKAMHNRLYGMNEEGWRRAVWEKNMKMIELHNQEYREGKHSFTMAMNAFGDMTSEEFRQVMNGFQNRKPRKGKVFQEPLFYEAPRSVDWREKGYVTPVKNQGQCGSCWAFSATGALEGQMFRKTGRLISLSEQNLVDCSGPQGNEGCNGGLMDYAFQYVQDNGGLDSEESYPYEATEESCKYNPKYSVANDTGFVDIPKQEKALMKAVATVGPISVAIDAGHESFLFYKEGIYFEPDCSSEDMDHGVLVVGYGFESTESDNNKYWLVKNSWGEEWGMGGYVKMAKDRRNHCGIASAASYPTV
# [9] = target: Cruzipain (Trypanosoma cruzi) (UniProt P25779); test: Ratio of inhibition kinetic constants kinact and Ki against Cruzaine; how it was run: as §1
# [10] = target: T3, Cathepsin K (Homo sapiens); test: Compound is evaluated for inhibition kinetic constant Kinact for the cathepsin O2; how it was run: as §4
# [11] = target: T2, Cathepsin B; test: Compound is evaluated for inhibition kinetic constant Kirr for the cathepsin B; how it was run: as §3
# [12] = target: Cruzipain (Trypanosoma cruzi) (UniProt P25779); test: Compound is evaluated for inhibition kinetic constant Kinact for the Cruzaine; how it was run: as §1
# [13] = target: T3, Cathepsin K (Homo sapiens); test: Ratio of inhibition kinetic constants kinact and Ki against Cathepsin O2; how it was run: as §4
# [14] = target: T5, Procathepsin L; test: Ratio of inhibition kinetic constants kinact and Ki against Cathepsin L; how it was run: as §5
# Target sequence in this assay (P07711 114-333 limits assumed): as the sequence (P07711 114-333 limits assumed) above
# [15] = target: T2, Cathepsin B; test: Compound is evaluated for inhibitory potency against cathepsin B; how it was run: as §3
# [16] = target: T5, Procathepsin L; test: Compound is evaluated for inhibition kinetic constant Kinact for the cathepsin L; how it was run: as §5
# Target sequence in this assay (P07711 114-333 limits assumed): as above
# [17] = target: T6, Cathepsin S; test: Ratio of inhibition kinetic constants kinact and Ki against Cathepsin S; how it was run: as §6
# Target sequence in this assay (P25774 115-331 limits assumed): as the sequence (P25774 115-331 limits assumed) above
# [18] = target: T2, Cathepsin B; test: Ratio of inhibition kinetic constants kirr and Ki against Cathepsin B; how it was run: as §3
# [19] = target: T7, Cathepsin K (Homo sapiens, UniProt P43235); test: Compound is evaluated for inhibitory potency against cathepsin O2; how it was run: as §4
# T7 sequence (P43235 whole entry): T3 sequence (whole entry)
# [20] = target: Cruzipain (Trypanosoma cruzi, UniProt P25779); test: Compound is evaluated for inhibitory potency against Cruzaine; how it was run: as §1
# [21] = target: T6, Cathepsin S; test: Compound is evaluated for inhibitory potency against cathepsin S; how it was run: as §6
# Target sequence in this assay (P25774 whole entry): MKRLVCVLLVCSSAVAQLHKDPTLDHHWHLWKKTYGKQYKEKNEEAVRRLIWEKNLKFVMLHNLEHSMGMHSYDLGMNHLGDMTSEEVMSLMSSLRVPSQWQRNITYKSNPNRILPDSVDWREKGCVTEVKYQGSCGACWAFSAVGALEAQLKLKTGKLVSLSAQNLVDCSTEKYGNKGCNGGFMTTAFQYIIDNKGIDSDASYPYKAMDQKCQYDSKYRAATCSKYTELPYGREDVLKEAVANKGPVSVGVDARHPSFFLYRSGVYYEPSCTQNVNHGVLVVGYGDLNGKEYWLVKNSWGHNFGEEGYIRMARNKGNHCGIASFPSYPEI
# [22] = target: T6, Cathepsin S; test: Compound is evaluated for inhibition kinetic constant (kobs/[I], 1/M.1/s) for cathepsin S; how it was run: as §6
# Target sequence in this assay (P25774 115-331 limits assumed): as the sequence (P25774 115-331 limits assumed) above
# [23] = target: T2, Cathepsin B; test: Compound is evaluated for inhibition kinetic constant Ki for the cathepsin B; how it was run: as §3
# Cruzipain, sequence (P25779 whole entry): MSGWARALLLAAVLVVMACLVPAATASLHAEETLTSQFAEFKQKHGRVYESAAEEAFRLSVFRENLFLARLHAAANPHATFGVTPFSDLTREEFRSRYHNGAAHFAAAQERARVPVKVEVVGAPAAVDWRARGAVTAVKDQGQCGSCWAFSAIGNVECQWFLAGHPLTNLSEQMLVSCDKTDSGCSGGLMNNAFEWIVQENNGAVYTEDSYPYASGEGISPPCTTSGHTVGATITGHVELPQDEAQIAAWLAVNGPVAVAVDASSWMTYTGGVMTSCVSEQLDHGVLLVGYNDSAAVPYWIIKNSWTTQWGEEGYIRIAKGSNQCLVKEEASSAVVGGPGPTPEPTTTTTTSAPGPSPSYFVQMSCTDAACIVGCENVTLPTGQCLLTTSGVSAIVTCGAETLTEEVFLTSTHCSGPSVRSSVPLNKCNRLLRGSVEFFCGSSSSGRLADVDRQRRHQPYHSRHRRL
# Cruzipain (Trypanosoma cruzi), sequence (P25779 123-467 limits assumed): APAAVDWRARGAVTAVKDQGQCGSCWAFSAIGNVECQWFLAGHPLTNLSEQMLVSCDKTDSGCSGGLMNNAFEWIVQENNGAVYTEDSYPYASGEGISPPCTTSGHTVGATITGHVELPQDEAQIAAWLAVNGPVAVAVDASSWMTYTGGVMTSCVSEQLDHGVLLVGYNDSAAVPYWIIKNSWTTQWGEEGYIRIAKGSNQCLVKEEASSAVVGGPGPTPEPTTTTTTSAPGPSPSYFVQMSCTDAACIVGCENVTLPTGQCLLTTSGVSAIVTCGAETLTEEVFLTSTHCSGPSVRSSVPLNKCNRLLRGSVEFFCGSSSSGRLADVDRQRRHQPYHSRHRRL
Compound,k obs / 1 [1],k obs / 1 [2],k obs / 1 [3],k obs / 1 [4],k obs / 1 [6],kirr [11],k obs / 1 [22],also measured
CC(=O)N[C@@H](CC(C)C)C(=O)N[C@@H](CC(C)C)C(=O)N[C@@H](CCS(C)(=O)=O)C(=O)/C=C/S(=O)(=O)c1ccccc1,104000 M⁻¹ s⁻¹,8400 M⁻¹ s⁻¹,0 M⁻¹ s⁻¹,22700 M⁻¹ s⁻¹,1.5e+06 M⁻¹ s⁻¹,–,–,k obs / 1 [5]: 24300 M⁻¹ s⁻¹
CC(C)C[C@H](NC(=O)[C@H](CCc1ccccc1)N/C=C/S(=O)(=O)c1ccccc1)C(=O)NC(=O)NN1CCOCC1,–,–,–,–,–,0.17 s⁻¹,–,K inact [7]: 0.16 s⁻¹; Ki [8]: 720 nM; Ratio [9]: 620000; K inact [10]: 0.17 s⁻¹; K inact [12]: 0.13 s⁻¹; Ratio [13]: 773000; Ratio [14]: 387000; Ki [15]: 39000 nM; K inact [16]: 0.28 s⁻¹; Ratio [17]: 2.63e+07; Ratio [18]: 4250; Ki [19]: 230 nM; Ki [20]: 220 nM; Ki [21]: 5.9 nM
O=C(NC(=O)[C@H](Cc1ccc2ccccc2c1)NC(=O)[C@H](CCc1ccccc1)N/C=C/S(=O)(=O)CCc1ccccc1)NN1CCOCC1,450000 M⁻¹ s⁻¹,–,33000 M⁻¹ s⁻¹,–,2.24e+06 M⁻¹ s⁻¹,–,2.9e+07 M⁻¹ s⁻¹,–
NCCCC[C@H](N/C=C/S(=O)(=O)c1ccccc1)C(=O)N[C@@H](Cc1ccccc1)C(=O)NC(=O)NN1CCOCC1,149000 M⁻¹ s⁻¹,–,11300 M⁻¹ s⁻¹,83300 M⁻¹ s⁻¹,220000 M⁻¹ s⁻¹,–,1.07e+07 M⁻¹ s⁻¹,–
CCCC[C@H](NC(=O)[C@H](CC(C)C)NC(=O)[C@H](CC(C)C)NC(C)=O)C(=O)/C=C/S(=O)(=O)c1ccccc1,133000 M⁻¹ s⁻¹,6900 M⁻¹ s⁻¹,0 M⁻¹ s⁻¹,–,930000 M⁻¹ s⁻¹,–,–,k obs / 1 [5]: 7600 M⁻¹ s⁻¹
O=C(NC(=O)[C@H](Cc1ccc2ccccc2c1)NC(=O)[C@H](CCc1ccccc1)N/C=C/S(=O)(=O)c1ccc2ccccc2c1)NN1CCOCC1,–,–,–,–,–,0.061 s⁻¹,–,K inact [7]: 0.1 s⁻¹; Ki [8]: 18 nM; Ratio [9]: 1.04e+06; K inact [12]: 0.046 s⁻¹; Ki [15]: 150 nM; K inact [16]: 0.14 s⁻¹; Ki [20]: 48 nM; Ki [21]: 1.8 nM
CC(C)C[C@H](NC(=O)NN1CCOCC1)C(=O)N[C@@H](CC(C)C)C(=O)N[C@@H](Cc1ccc(O)cc1)C(=O)/C=C/S(=O)(=O)c1ccccc1,–,10800 M⁻¹ s⁻¹,–,815 M⁻¹ s⁻¹,28700 M⁻¹ s⁻¹,–,25100 M⁻¹ s⁻¹,–
O=C(NC(=O)[C@H](Cc1ccccc1)NC(=O)[C@H](CCc1ccccc1)N/C=C/S(=O)(=O)CCc1ccccc1)NN1CCOCC1,180000 M⁻¹ s⁻¹,–,29000 M⁻¹ s⁻¹,28500 M⁻¹ s⁻¹,340000 M⁻¹ s⁻¹,–,4.7e+06 M⁻¹ s⁻¹,–
O=C(NC(=O)[C@H](Cc1cc(I)c(O)c(I)c1)NC(=O)[C@H](CCc1ccccc1)N/C=C/S(=O)(=O)c1ccccc1)NN1CCOCC1,–,–,–,–,–,0.36 s⁻¹,–,Ki [23]: 340 nM; Ratio [18]: 1.08e+06
CC(C)C[C@H](NC(=O)OCc1ccccc1)C(=O)N[C@@H](CC(C)C)C(=O)N[C@@H](Cc1ccc(O)cc1)C(=O)/C=C/S(=O)(=O)c1ccccc1,45000 M⁻¹ s⁻¹,6400 M⁻¹ s⁻¹,730 M⁻¹ s⁻¹,900 M⁻¹ s⁻¹,–,–,280000 M⁻¹ s⁻¹,–
O=C(NC(=O)[C@H](Cc1ccccc1)NC(=O)[C@H](CCc1ccccc1)N/C=C/S(=O)(=O)c1ccccc1)NN1CCOCC1,–,–,–,–,–,0.17 s⁻¹,–,K inact [7]: 0.085 s⁻¹; Ki [8]: 1000 nM; Ratio [9]: 203000; K inact [10]: 0.31 s⁻¹; K inact [12]: 0.072 s⁻¹; Ratio [13]: 10200; Ratio [14]: 224000; Ki [15]: 11000 nM; K inact [16]: 0.24 s⁻¹; Ratio [17]: 7.7e+06; Ratio [18]: 16400; Ki [19]: 30500 nM; Ki [20]: 360 nM; Ki [21]: 11 nM
CSCC[C@H](NC(=O)[C@H](CC(C)C)NC(=O)[C@H](CC(C)C)NC(C)=O)C(=O)/C=C/S(=O)(=O)c1ccccc1,110000 M⁻¹ s⁻¹,5600 M⁻¹ s⁻¹,0 M⁻¹ s⁻¹,25000 M⁻¹ s⁻¹,880000 M⁻¹ s⁻¹,–,–,–
CS(=O)(=O)/C=C/N[C@@H](CCc1ccccc1)C(=O)N[C@@H](Cc1ccccc1)C(=O)NC(=O)NN1CCOCC1,22000 M⁻¹ s⁻¹,–,5100 M⁻¹ s⁻¹,6540 M⁻¹ s⁻¹,8700 M⁻¹ s⁻¹,–,1.2e+06 M⁻¹ s⁻¹,–
